We go through 19 molecules from ChEMBL document CHEMBL1649406, “Synthesis and anti-mycobacterial activities of triazoloquinolones” (Eur J Med Chem, 2011).

In brackets after ≈: the same amount, converted by molar mass.

The assay has as its system Mycobacterium tuberculosis. The assay can be described thus: Antimycobacterial activity against Mycobacterium bovis BCG after 7 days by broth microdilution method. It is filed as functional. The note with it: variant bovis BCG, 168 h. The essentials:
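Strains were pre-grown in Middlebrook 7H11 with OADC. The microdilution assay ran in sealed 96-well plates at 37 °C and was read after 72 h for M. smegmatis mc²155 and after 7 days for M. bovis BCG.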
(Broth dilution looks for growth in wells or tubes with falling amounts of substance.)
`CCOC(=O)c1cn(C)c2c(ccc3c2nnn3Cc2ccccc2)c1=O` yielded an MIC of 64 mg/L (≈ 177 µM). `CCOC(=O)c1cn(CC)c2c(ccc3c2nnn3Cc2ccccc2)c1=O` returned an MIC of more than 128 mg/L. The value for `C=CCn1cc(C(=O)OCC)c(=O)c2ccc3c(nnn3Cc3ccccc3)c21` was 64 mg/L (≈ 165 µM); that for `CCCCn1cc(C(=O)OCC)c(=O)c2ccc3c(nnn3Cc3ccccc3)c21` was 64 mg/L (≈ 158 µM); that for `CCOC(=O)c1cn(C(C)(C)C)c2c(ccc3c2nnn3C)c1=O` was 8 mg/L (≈ 24.4 µM).

For the molecule `C=C(C)Cn1cc(C(=O)OCC)c(=O)c2ccc3c(nnn3C)c21`, the minimal inhibitory concentration (MIC) is more than 128 mg/L. `CCOC(=O)c1cn(CC2CC2)c2c(ccc3c2nnn3C)c1=O` returned an MIC of 64 mg/L (≈ 196 µM).

The molecule `CCOC(=O)c1cn(CC2CCC2)c2c(ccc3c2nnn3C)c1=O` gave an MIC of 64 mg/L (≈ 188 µM).

`Cn1cc(C(=O)O)c(=O)c2ccc3c(nnn3Cc3ccccc3)c21` registered an MIC of 4 mg/L (≈ 12 µM). The value for `CCn1cc(C(=O)O)c(=O)c2ccc3c(nnn3Cc3ccccc3)c21` was 16 mg/L (≈ 45.9 µM); that for `C=CCn1cc(C(=O)O)c(=O)c2ccc3c(nnn3Cc3ccccc3)c21` was 8 mg/L (≈ 22.2 µM).

Molecule `CCCCn1cc(C(=O)O)c(=O)c2ccc3c(nnn3Cc3ccccc3)c21` had a minimal inhibitory concentration (MIC) of 64 mg/L (≈ 170 µM).

Molecule `Cn1nnc2c3c(ccc21)c(=O)c(C(=O)O)cn3C(C)(C)C` returned an MIC of 16 mg/L (≈ 53.3 µM). The value for `C=C(C)Cn1cc(C(=O)O)c(=O)c2ccc3c(nnn3C)c21` was 32 mg/L (≈ 107 µM); that for `Cn1nnc2c3c(ccc21)c(=O)c(C(=O)O)cn3CC1CC1` was 16 mg/L (≈ 53.6 µM); that for `Cn1nnc2c3c(ccc21)c(=O)c(C(=O)O)cn3CC1CCC1` was 16 mg/L (≈ 51.2 µM). Under `Cn1cc(C(=O)O)c(=O)c2ccc3c(nnn3C)c21` stands 4 mg/L (≈ 15.5 µM); under `O=C(O)c1cn(C2CC2)c2cc(N3CCNCC3)c(F)cc2c1=O` [CIPROFLOXACIN], 0.25 mg/L (≈ 0.754 µM).

`CC[C@@H](CO)NCCN[C@@H](CC)CO` [ETHAMBUTOL]: the minimum inhibitory concentration (MIC) is 2 mg/L (≈ 9.79 µM).

A word on the MIC: it is the lowest concentration found to suppress growth. A low value points to greater potency.
